This is an account of results in ChEMBL document CHEMBL4513216, “Probing the Open Global Health Chemical Diversity Library for Multistage-Active Starting Points for Next-Generation Antimalarials” (ACS Infect Dis, 2020).

A short description of this series: Toxicity liver stage against HepG2, at 10uM. It counts as cell-based. Also noted: test concentration 10 uM, cell line HepG2-A16-CD81EGFP. The conditions noted are these: human, HepG2-A16-CD81EGFP cells; read-out: INHIBITION
The method in brief: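 Uninfected HepG2-A16-CD81EGFP cells, 3 × 10^3 per well, 1536-well, plated on prespotted compound at 10 μM final, parasite-free screening media added to match infected plates; puromycin 10 μM positive, DMSO 0.5% negative; run in parallel with 48 h PbLuc assay at 37 °C, 5% CO2; viability by CellTiter-Glo luminescence, normalized to controls.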
In the case of `CS(=O)(=O)N1CCC(CNC(=O)c2cnccn2)CC1`, the cytotoxicity at 10 µM is 0.503%.
For `Cc1ccc(NC(=O)c2cnc(N3CCN(C)CC3)nc2C)cc1C` the value was -7.8%.
The figure for `O=c1[nH]cc(Nc2ccccc2)c(=O)[nH]1` is 15.6%; for `c1cnc(NCc2n[nH]c3c2CCN(Cc2ccncc2)C3)nc1` it is -3.83%.
For `Cc1cnc(N2CCC3(CC2)C(c2ccccc2)CC(=O)N3C)nc1` (centres undefined) the value was -4.35%; for `CCN1C(=O)CCCC12CCCN(C(=O)c1ccoc1)C2` (centres undefined), -5.83%.
In the case of `CC(C)Nc1ncnc2c1CCNCC2`, the cytotoxicity at 10 µM is -1.43%.
For `COC(=O)CCN(CC1CCOC1)C1CC1` (centres undefined) the value was -9.66%; for `Cn1ccnc1COc1ccc(NC(=O)C2CCCO2)cc1` (centres undefined), -14.9%.
`CN(Cc1cccs1)C(=O)c1ccc(N2CCOCC2)c(F)c1`: the cytotoxicity at 10 µM was -5.56%.
The figure for `Cc1nc(N2CCN(C(=O)NCc3cscn3)CC2)sc1C` is -11.3%; for `COCCCNS(=O)(=O)c1cc(Br)sc1C` it is -6.14%.
In the case of `CN(C(=O)CN1CCCc2cc(F)cc(F)c21)c1ccccc1`, the cytotoxicity at 10 µM amounted to 14.2%.
On to `CS(=O)(=O)N1CCO[C@@H]2CN(C(=O)N3CCCC3)CC[C@@H]2C1`, for which the cytotoxicity at 10 µM is -101%.
The figure for `Cc1ccc(CNCC2Cn3nncc3CO2)o1` (centres undefined) is -113%; for `Cc1cc(C(=O)N2CCc3ncc(CN4CCCCC4)n3CC2)no1` it is -100%.
The figure for `Cc1nc(CN2C(=O)CC[C@@H]3[C@H]2CCN3C(=O)C2CCOCC2)cs1` is -81.3%; for `CCOCC(=O)N1CC[C@@H]2O[C@@H](C)C[C@H]2C1` it is -69.2%.
The figure for `CCN(Cc1nccn1C)C(=O)c1ccc(NCc2ccc(C)o2)nc1` is 9.78%; for `CC(C)N1CCC(C(=O)N2CCN(c3cccc(C(=O)O)c3)CC2)CC1` it is 6.4%; for `CCn1ccnc1C1CCCN(c2nccc3ccccc23)C1` (centres undefined) it is -2.74%.
Regarding `Cc1nc(-c2cccc(N3CCC(N4CCCC(C#N)C4)CC3)c2)cs1` (centres undefined), the cytotoxicity at 10 µM came out at 6.22%.
The figure for `CC(C)CN(Cc1ccc(O)c(C(=O)O)c1)Cc1ccccn1` is 8.5%; for `CSc1ccc(C(C(=O)O)N2CCC(C(=O)N3CCCC3)CC2)cc1` (centres undefined) it is -3.45%; for `Cc1cccnc1NCCNc1cc(C(C)C)nc2ccnn12` it is -5.29%.
The figure for `CCn1ccnc1C1CCN(Cc2c(F)cccc2F)CC1` is -6.82%; for `CSc1ccc(CN(CCO)Cc2nccn2C)cc1` it is 4.98%.
For `CN(C)C[C@@H]1CN(C(=O)c2cc(-c3ccccc3)n[nH]2)C[C@@H]1CO`, the cytotoxicity at 10 µM was -19.9%.
Turning to `CCC(C)N(Cc1sccc1C)C(=O)c1cc(N)ccn1` (centres undefined), the cytotoxicity at 10 µM worked out at 9.8%.
The figure for `Cc1ccc(C)c(CSc2nnc(C(N)Cc3ccccc3)o2)c1` (centres undefined) is -0.431%; for `CCN(C)c1ncnc2c1CCN(S(=O)(=O)c1ccccc1)CC2` it is -106%.
As for `CN(C)Cc1cnc2n1CCN(C(=O)NC1CCCC1)CC2`, the cytotoxicity at 10 µM was -3.77%.
The figure for `CN(Cc1cn2c(n1)CN(Cc1nccs1)CC2)Cc1ccco1` is -77.2%.
Turning to `OCCOCc1nnn2c1CN(c1ncccn1)CCC2`, the cytotoxicity at 10 µM is -10.5%.
For `CN(C)C(=O)N[C@H]1CN(C2CCOCC2)[C@@H]2CCCO[C@H]12` the value was -1.86%; for `c1ccc(NC[C@@H]2CCC[C@@H]3CN(Cc4cc[nH]n4)C[C@@H]32)nc1`, -111%.
The figure for `Cc1noc([C@H]2C[C@H]3OCC[C@H]3N(Cc3cccs3)C2)n1` is -96.3%; for `CC(C)NC(=O)N1C[C@@H]2C[C@H](C(=O)N3CCCC3)[C@H](C1)O2` it is -101%; for `CN(C)S(=O)(=O)N1C[C@@H]2C[C@H](C(=O)Nc3cccnc3)[C@H](C1)O2` it is -71.7%.
